From ChEMBL document CHEMBL1152204, “Novel potent and highly selective human A(3) adenosine receptor antagonists belonging to the 4-amido-2-arylpyrazolo[3,4-c]quinoline series: molecular docking analysis and pharmacological studies” (Bioorg Med Chem, 2009)

Legend:
[1] = molecular target: T1, Adenosine receptor A1 (Homo sapiens) (UniProt P30542); experiment: Displacement of [3H]DPCPX from human adenosine A1 receptor expressed in CHO cells at 1 uM by scintillation counting; format: cell-based
T1 sequence (whole entry): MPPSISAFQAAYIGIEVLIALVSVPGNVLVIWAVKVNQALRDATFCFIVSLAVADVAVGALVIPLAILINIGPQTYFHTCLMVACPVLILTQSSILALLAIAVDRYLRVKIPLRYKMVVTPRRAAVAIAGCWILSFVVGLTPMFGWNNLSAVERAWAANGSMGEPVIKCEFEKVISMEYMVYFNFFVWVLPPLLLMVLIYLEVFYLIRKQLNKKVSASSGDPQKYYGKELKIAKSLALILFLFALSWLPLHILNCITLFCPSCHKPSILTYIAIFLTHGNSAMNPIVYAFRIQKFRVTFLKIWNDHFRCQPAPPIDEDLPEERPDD
Procedure, shortened: (§1)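 hA1-CHO membranes (50 µg protein) with 1 nM [³H]DPCPX in 50 mM Tris-HCl pH 7.4, 120 min at 25 °C; nonspecific binding with 10 µM CHA. GF/B filtration. Ki from six to eight concentrations via Cheng–Prusoff (four duplicate assays); or % inhibition at 1 µM.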

[2] = molecular target: T2, Adenosine receptor A2b (Homo sapiens) (UniProt P29275); experiment: Antagonist activity at human adenosine A2B receptor expressed in CHO cells assessed as inhibition of NECA-induced cAMP accumulation at 1 uM; format: functional, cell-based
T2 sequence (whole entry): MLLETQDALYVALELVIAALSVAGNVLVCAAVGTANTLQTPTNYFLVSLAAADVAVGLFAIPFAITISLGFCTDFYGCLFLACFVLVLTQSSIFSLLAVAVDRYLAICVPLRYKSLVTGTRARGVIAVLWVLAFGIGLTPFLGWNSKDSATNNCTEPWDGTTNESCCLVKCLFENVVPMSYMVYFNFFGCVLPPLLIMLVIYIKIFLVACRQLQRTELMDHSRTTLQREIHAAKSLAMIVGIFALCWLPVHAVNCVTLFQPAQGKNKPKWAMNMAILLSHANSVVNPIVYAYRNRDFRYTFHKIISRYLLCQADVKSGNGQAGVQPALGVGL
Procedure, shortened: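 Whole hA2B-CHO cells (1 × 10⁶/assay) in buffered saline, pH 7.4, with 2 IU/ml adenosine deaminase and Ro 20-1724; preincubated 10 min at 37 °C. Stimulated with 200 nM NECA; compound at 1 µM. Stopped with cold 6% TCA, ether-extracted; cAMP by [³H]cAMP competition protein binding; % inhibition reported.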

[3] = molecular target: T3, Adenosine receptor A2a (Homo sapiens, UniProt P29274); experiment: Displacement of [3H]ZM241385 from human adenosine A2A receptor expressed in CHO cells at 1 uM by scintillation counting; format: cell-based
T3 sequence (P29274 whole entry): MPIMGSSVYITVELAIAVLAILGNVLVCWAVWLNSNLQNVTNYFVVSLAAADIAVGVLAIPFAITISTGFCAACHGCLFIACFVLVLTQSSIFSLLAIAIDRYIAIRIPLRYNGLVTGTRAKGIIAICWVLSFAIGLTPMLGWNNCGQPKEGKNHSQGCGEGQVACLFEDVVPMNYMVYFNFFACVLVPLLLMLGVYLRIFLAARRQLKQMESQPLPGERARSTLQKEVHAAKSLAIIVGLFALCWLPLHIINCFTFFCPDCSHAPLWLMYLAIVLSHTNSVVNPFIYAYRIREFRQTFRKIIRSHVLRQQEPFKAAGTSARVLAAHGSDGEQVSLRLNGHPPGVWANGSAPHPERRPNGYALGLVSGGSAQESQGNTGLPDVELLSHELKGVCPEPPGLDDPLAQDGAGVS
Procedure, shortened: (§2)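 hA2A-CHO membranes (50 µg protein) with 1 nM [³H]ZM241385 in 50 mM Tris-HCl, 10 mM MgCl2, pH 7.4; 60 min at 4 °C; nonspecific binding with 1 µM ZM241385. GF/B filtration. Ki from six to eight concentrations via Cheng–Prusoff; or % inhibition at 1 µM.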

[4] = molecular target: T4, Adenosine receptor A3 (Homo sapiens) (UniProt P0DMS8); experiment: (§3) Displacement of [125I]AB-MECA from human adenosine A3 receptor expressed in CHO cells by scintillation counting; format: cell-based; parameters: concentration or dose not given beside the values; conditions: concentration not given here
T4 sequence (whole entry): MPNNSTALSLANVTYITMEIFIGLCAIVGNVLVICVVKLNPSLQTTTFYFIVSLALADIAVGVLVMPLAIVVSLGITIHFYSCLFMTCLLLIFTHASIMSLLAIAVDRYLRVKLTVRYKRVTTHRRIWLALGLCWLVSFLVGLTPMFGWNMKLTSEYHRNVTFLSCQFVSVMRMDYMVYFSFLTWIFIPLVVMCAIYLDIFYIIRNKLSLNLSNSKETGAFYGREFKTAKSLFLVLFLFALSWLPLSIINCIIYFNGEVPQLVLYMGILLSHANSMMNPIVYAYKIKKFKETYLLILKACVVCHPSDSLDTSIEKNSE
Procedure, shortened: (§4)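 hA3-CHO membranes (50 µg protein) with 0.5 nM [125I]AB-MECA in 50 mM Tris-HCl, 10 mM MgCl2, 1 mM EDTA, pH 7.4; six to eight ligand concentrations; 120 min at 4 °C. Nonspecific binding: 1 µM AB-MECA. GF/B filtration. Ki by Cheng–Prusoff, means of four assays in duplicate.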

[5] = molecular target: T5, Adenosine receptor A3 (Homo sapiens, UniProt P0DMS8); experiment: as §3; format: cell-based; procedure, shortened: as §4
T5 sequence (P0DMS8 whole entry): T4 sequence (whole entry)

[6] = molecular target: T5, Adenosine receptor A3; experiment: Antagonist activity at human adenosine A3 receptor expressed in CHO cells assessed as inhibition of CI-IB-MECA-mediated inhibition of cAMP accumulation by competition protein binding assay; format: functional, cell-based
Procedure, shortened: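 hA3-CHO cells (1 × 10⁶/assay) preincubated 10 min at 37 °C in buffered saline pH 7.4 with adenosine deaminase (2 IU/ml) and Ro 20-1724. cAMP inhibited by 100 nM Cl-IB-MECA; antagonist 1 nM–1 µM. TCA stop, ether extraction, cAMP by [³H]cAMP/adrenal binding-protein competition. IC50 as mean of four experiments.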

[7] = molecular target: T6, Adenosine receptor A3 (Rattus norvegicus) (UniProt P28647); experiment: Displacement of [125I]AB-MECA from rat adenosine A3 receptor expressed in HEK293 cells at 1 uM by scintillation counting; format: cell-based
T6 sequence (whole entry): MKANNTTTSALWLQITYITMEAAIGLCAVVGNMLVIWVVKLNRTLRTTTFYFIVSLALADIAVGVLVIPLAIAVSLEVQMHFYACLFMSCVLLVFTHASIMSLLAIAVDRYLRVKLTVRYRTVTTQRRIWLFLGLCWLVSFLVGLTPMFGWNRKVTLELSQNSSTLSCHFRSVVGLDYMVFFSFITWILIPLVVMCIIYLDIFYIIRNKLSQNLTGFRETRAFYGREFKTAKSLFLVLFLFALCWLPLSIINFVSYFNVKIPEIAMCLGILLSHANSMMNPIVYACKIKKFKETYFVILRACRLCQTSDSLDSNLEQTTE
Procedure, shortened: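 rA3-HEK293 membranes (10 µg protein) with 0.5 nM [125I]AB-MECA in Tris-HCl/MgCl2/EDTA buffer pH 7.4; 120 min at 25 °C; GF/B filtration and scintillation counting; percent inhibition at 1 µM test compound.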

[8] = molecular target: T7, Adenosine receptor A1 (Homo sapiens, UniProt P30542); experiment: Displacement of [3H]DPCPX from human adenosine A1 receptor expressed in CHO cells by scintillation counting; format: cell-based; procedure, shortened: as §1
T7 sequence (P30542 whole entry): T1 sequence (whole entry)

[9] = molecular target: T3, Adenosine receptor A2a; experiment: Displacement of [3H]ZM241385 from human adenosine A2A receptor expressed in CHO cells by scintillation counting; format: cell-based; procedure, shortened: as §2

Compound | inhibition [1] | inhibition [2] | inhibition [3] | inhibition [4] | Ki [5] | IC50 [6] | inhibition [7] | Ki [8] | Ki [9]
O=c1[nH]c2ccccc2c2cn(-c3cccc(C(F)(F)F)c3)nc12 | 2% | 3% | 5% | 4% | – | – | – | – | –
O=C(Nc1nc2ccccc2c2cn(-c3ccccc3)nc12)c1ccoc1 | 9% | 5% | 2% | – | 50 nM | – | – | – | –
O=C(Nc1nc2ccccc2c2cn(-c3ccccc3)nc12)c1ccsc1 | 1% | 2% | 2% | – | 40 nM | – | – | – | –
O=C(Nc1nc2ccccc2c2cn(-c3ccc(C(F)(F)F)cc3)nc12)c1ccccc1 | 10% | 3% | 1% | – | 140 nM | – | – | – | –
O=C(Nc1nc2ccccc2c2cn(-c3ccccc3)nc12)c1ccccn1 | 3% | 15% | 9% | – | 15.5 nM | 107 nM | 23% | – | –
Nc1nc2ccccc2c2cn(-c3cccc(C(F)(F)F)c3)nc12 | 6% | 4% | 7% | 30% | – | – | – | – | –
O=C(Nc1nc2ccccc2c2cn(-c3ccccc3)nc12)c1ccco1 | 34% | 3% | 20% | – | 3.4 nM | 21 nM | 29% | – | –
O=C(c1cccc(C(F)(F)F)c1)N(C(=O)c1cccc(C(F)(F)F)c1)c1nc2ccccc2c2cn(-c3ccccc3)nc12 | 4% | 6% | 3% | 24% | – | – | – | – | –
Nc1nc2ccccc2c2cn(-c3ccc(C(F)(F)F)cc3)nc12 | 1% | 11% | 1% | 11% | – | – | – | – | –
Cc1ccc(C(=O)Nc2nc3ccccc3c3cn(-c4ccccc4)nc23)o1 | – | 5% | 10% | – | 7.5 nM | 49 nM | 30% | 500 nM | –
O=C(Nc1nc2ccccc2c2cn(-c3ccccc3)nc12)c1cccs1 | 45% | 6% | 1% | – | 50 nM | – | – | – | –
O=c1[nH]c2ccccc2c2cn(-c3ccc(C(F)(F)F)cc3)nc12 | 6% | 5% | 10% | – | 480 nM | – | – | – | –
O=C(Nc1nc2ccccc2c2cn(-c3ccccc3)nc12)c1cscn1 | 12% | 2% | 1% | – | 60 nM | – | – | – | –
O=C(c1ccc(C(F)(F)F)cc1)N(C(=O)c1ccc(C(F)(F)F)cc1)c1nc2ccccc2c2cn(-c3ccccc3)nc12 | 17% | 1% | 1% | 29% | – | – | – | – | –
O=C(Nc1nc2ccccc2c2cn(-c3ccccc3)nc12)c1cccc(C(F)(F)F)c1 | 23% | 2% | 1% | – | 60 nM | – | – | – | –
O=C(Nc1nc2ccccc2c2cn(-c3ccc(Cl)cc3)nc12)c1ccco1 | 17% | 2% | 1% | – | 11.5 nM | 83 nM | 11% | – | –
O=C(Nc1nc2ccccc2c2cn(-c3ccccc3)nc12)c1ccncc1 | 8% | 1% | 1% | – | 5 nM | 41 nM | 26% | – | –
O=C(Nc1nc2ccccc2c2cn(-c3ccccc3)nc12)c1ccc(C(F)(F)F)cc1 | 10% | 4% | 3% | – | 415 nM | – | – | – | –
Cc1ccc(-n2cc3c(n2)c(NC(=O)c2ccccc2)nc2ccccc23)cc1 | – | – | 26% | – | – | – | – | – | –
Cc1cccc(-n2cc3c(n2)c(NC(=O)c2ccccc2)nc2ccccc23)c1 | – | – | – | – | – | – | – | – | 2860 nM
O=C(c1ccccc1)N(C(=O)c1ccccc1)c1nc2ccccc2c2cn(-c3ccccc3)nc12 | 0% | – | 0% | – | – | – | – | – | –
O=C(Nc1nc2ccccc2c2cn(-c3ccc(Cl)cc3)nc12)c1ccncc1 | 4% | 3% | 2% | – | 24.7 nM | 145 nM | 21% | – | –
O=C(Nc1nc2ccccc2c2cn(-c3ccccc3)nc12)c1cccnc1 | 26% | 1% | 1% | – | 10.5 nM | 76 nM | 27% | – | –
Cc1cccc(C(=O)Nc2nc3ccccc3c3cn(-c4ccccc4)nc23)c1 | 20% | 35% | 1% | – | 6.3 nM | 26 nM | 5% | – | –
O=C(Nc1nc2ccccc2c2cn(-c3ccccc3)nc12)c1cnccn1 | 6% | 2% | 6% | – | 65 nM | – | – | – | –
O=C(Nc1nc2ccccc2c2cn(-c3ccccc3)nc12)c1ccncn1 | 9% | 3% | 6% | – | 210 nM | – | – | – | –
O=C(Nc1nc2ccccc2c2cn(-c3cccc(C(F)(F)F)c3)nc12)c1ccccc1 | 13% | 3% | 1% | – | 52 nM | – | – | – | –
O=C(Nc1nc2ccccc2c2cn(-c3ccccc3)nc12)c1ccccc1 | 0% | – | 0% | – | 2 nM | – | – | – | –
Cc1ccc(C(=O)Nc2nc3ccccc3c3cn(-c4ccccc4)nc23)cc1 | 6% | 38% | 1% | – | 11.5 nM | 54 nM | 7% | – | –
O=C(Nc1nc2ccccc2c2cn(-c3ccccc3)nc12)c1ncccn1 | 6% | 1% | 2% | – | 945 nM | – | – | – | –
